How the values were obtained:
[1] = target: T1, human TGR5 receptor (Homo sapiens, UniProt Q8TDU6); type: cell-based
T1 sequence (Q8TDU6 1-330): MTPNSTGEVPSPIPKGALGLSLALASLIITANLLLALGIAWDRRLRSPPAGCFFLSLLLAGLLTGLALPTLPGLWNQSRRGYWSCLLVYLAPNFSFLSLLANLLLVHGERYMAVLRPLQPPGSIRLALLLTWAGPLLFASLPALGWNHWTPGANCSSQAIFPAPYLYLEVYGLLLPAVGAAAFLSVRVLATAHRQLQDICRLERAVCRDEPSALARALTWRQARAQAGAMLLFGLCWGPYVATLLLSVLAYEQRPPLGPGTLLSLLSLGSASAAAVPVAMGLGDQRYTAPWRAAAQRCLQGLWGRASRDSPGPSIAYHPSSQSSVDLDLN

[2] = tested on: NCI-H716 human enteroendocrine cell line; assay: TGR5-mediated GLP1 secretion; type: cell-based; details: NCI-H716 cells, 1 hour, in presence of 0.05% sitagliptin; versus vehicle
Method in brief: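 NCI-H716 human enteroendocrine cells exposed 1 h to vehicle, test compound or lithocholic acid (positive control), with 0.05% DPP-4 inhibitor sitagliptin present. Active GLP1 in culture supernatant measured by ELISA, expressed in pM. Two experiments, each in duplicate, averaged.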

[3] = tested on: high-fat DIO C57bl/6J mice; assay: Glycemic control; type: in vivo, mouse; details: 4 weeks of treatment, 9 mg/kg oral once daily
Method in brief: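 DIO C57bl/6J males on 45% kcal-fat diet for 8±2 weeks before study, diet continued. Oral dosing once daily for 4 weeks in 0.5% w/v Tween-80 + 0.5% w/v Na-CMC in water. OGTT: 6 h fast, dose, 0-min sample 15 min later, glucose 2 g/kg, tail-snip samples at 15–120 min. K-EDTA plasma; glucose by autoanalyzer, fasting insulin by rat/mouse ELISA.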

[4] = tested on: DIO male Golden Syrian hamsters; assay: Plasma lipid parameters in high fat-fed DIO hamsters, experiment C; type: in vivo, hamster; details: end of treatment week 5, 6 mg/kg intraperitoneal
[5] = tested on: DIO male Golden Syrian hamsters; assay: Oral fat tolerance test; type: in vivo, hamster; details: week 4, 6 mg/kg intraperitoneal
Method in brief: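 Male Golden Syrian hamsters fed 45% kcal-fat diet for 8±2 weeks. Test compound given i.p. in 0.9% Na-CMC + 0.1% Tween-80 in PBS pH 7.4, with oral vehicle dummy. At end of week 4: 6 h fast, pre-load sample, oral olive oil 5 mL/kg, samples at 60–240 min. Retro-orbital bleeds under mild anaesthesia; K-EDTA plasma triglyceride by autoanalyzer.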

[6] = tested on: DIO male Golden Syrian hamsters; assay: Oral glucose tolerance test in DIO hamsters; type: in vivo, hamster; details: TRC210258 6 mg/kg intraperitoneal, sitagliptin 3 mg/kg oral
Method in brief: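 Hamsters made obese on 45% kcal-fat diet for 8±2 weeks. Double-dummy dosing: i.p. vehicle 0.9% Na-CMC + 0.1% Tween-80 in PBS pH 7.4, oral vehicle 0.5% Tween-80 + 0.5% Na-CMC in water. Oral glucose tolerance test done during treatment. Retro-orbital sampling under mild anaesthesia into K-EDTA. Plasma glucose by autoanalyzer; insulin by hamster-specific ELISA.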

[7] = Pharmacokinetics in DIO mice; type: in vivo, mouse
[8] = Pharmacokinetics in DIO hamsters; type: in vivo, hamster
[9] = DIO mice, 9 mg/kg orally, mean ± standard deviation
[10] = DIO hamsters, 6 mg/kg intraperitoneally, mean ± standard deviation

## CN(C(=O)c1c(Oc2ccc(F)cc2)nc2ncccn12)c1ccc(Cl)cc1 [TRC210258, N-(4-chlorophenyl)-2-(4-fluorophenoxy)-N-methylimidazo [1,2-a] pyrimidine-3-carboxamide]
[1]
  EC50: 221 nM
[2]
  GLP1 secretion: significant induction of GLP1 secretion
[3]
  Homeostasis Model of Assessment-Insulin Resistance (HOMA-IR): trend toward amelioration
[4]
  improvement (reduction) in LDL cholesterol vs vehicle control: 26.2%
  improvement (reduction) in non-HDL cholesterol vs vehicle control: 32%
  improvement (reduction) in total cholesterol vs vehicle control: 25.4%
  improvement (reduction) in triglycerides vs vehicle control: 28.3%
[5]
  time taken to reach peak plasma triglyceride levels after oral fat loading: 120 min
[6]
  AUC(0–120 min) for insulin in oral glucose tolerance test: higher
[7]; C57bl/6J, mouse, plasma, po, 9 mg/kg
  Cmax: 59.4 ± 22.2 ng/mL
[7]; [9]
  AUClast: 525.7 ± 127.0 ng·h/mL
  Tmax: 2.25 ± 1.25 h
[8]; [10]
  AUClast: 726.2 ± 223.8 ng·h/mL
  Tmax: 1.5 ± 0.71 h
[8]; Golden Syrian, hamster, plasma, ip, 6 mg/kg
  Cmax: 78.7 ± 31.8 ng/mL
[8]; hamster, oral
  oral bioavailability in hamsters compared with mice: lower oral bioavailability

## N[C@@H](CC(=O)N1CCn2c(nnc2C(F)(F)F)C1)Cc1cc(F)c(F)cc1F [sitagliptin, reference compound]
[6]
  AUC(0–120 min) for insulin in oral glucose tolerance test: higher

Source: PMC3873233 (Diabetes, Metabolic Syndrome and Obesity: Targets and …, 2013)
